Test results as given in BindingDB's records for doi:10.1016/j.bmcl.2010.09.046 (Human Biomolecular Research Institute, 2010).

Columns and labels:
Bcl-2-related protein A1 [1] = biological target: T1, Bcl-2-related protein A1 (Homo sapiens, UniProt Q16548); test: Inhibition of N-terminal FITC BH3 peptide binding to GST-tagged Bfl1 by time resolved-FRET assay
T1 sequence (Q16548 whole entry): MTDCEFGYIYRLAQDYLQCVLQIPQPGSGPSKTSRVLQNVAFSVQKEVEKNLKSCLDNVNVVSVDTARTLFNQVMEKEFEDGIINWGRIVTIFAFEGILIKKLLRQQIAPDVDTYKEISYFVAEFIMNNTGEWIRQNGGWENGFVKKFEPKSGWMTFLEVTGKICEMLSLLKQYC
Method in brief: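 10-point 2-fold dilution series in 10% final DMSO, in duplicate wells. FITC-Bid (5.6 nM) plus Tb-antibody (2.5 nM) was then added and incubated 4 h at room temperature. TR-FRET read at ex 340 nm, signal taken as the 520/490 nm emission ratio.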

Bcl-2-related protein A1 [2] = biological target: T1, Bcl-2-related protein A1; test: Inhibition of N-terminal FITC BH3 peptide binding to GST-tagged Bfl1 by fluorescence polarization assay
Method in brief: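 Then FITC-Bid BH3 peptide (5.6 nM working solution) was added and incubated 4 h at room temperature. Ten concentrations in 10% DMSO. Fluorescence polarization read at ex 485/em 530 nm. IC50 from sigmoidal dose-response non-linear regression.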

IC50 (Bcl-2-related protein A1 [1])	IC50 (Bcl-2-related protein A1 [2])	Structure (SMILES)
> 10 µM	> 10 µM	CN1CCN(c2cc(O)n(-c3ccc(Cl)c(Cl)c3)c2O)CC1 [1-(3,4-dichlorophenyl)-3-(4-methylpiperazin-1-yl)pyrrolidine-2,5-dione]
> 50 µM	> 50 µM	Oc1c(Cl)c(N=Cc2ccccc2)c(O)n1-c1ccc(Cl)c(Cl)c1 [MLS-0067125.0001]
